Laboratory results from ChEMBL document CHEMBL1158355, “Novel pyridazine derivatives: Synthesis and antimicrobial activity evaluation” (2009).

Columns and labels:
Assay type in all cases: functional
Pseudomonas aeruginosa = assay: Antibacterial activity against Pseudomonas aeruginosa at 20 mg/mL by agar diffusion method
Procedure, shortened: (§1)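 Agar diffusion assay with test solutions at 20 mg/mL in DMSO, run alongside tetracycline as reference. Read-out is the diameter of the inhibition zone in mm, reported as an average.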

Enterococcus faecalis = assay: Antibacterial activity against Streptococcus faecalis at 20 mg/mL by agar diffusion method; procedure, shortened: as §1
Staphylococcus aureus = assay: Antibacterial activity against Staphylococcus aureus at 20 mg/mL by agar diffusion method; procedure, shortened: as §1
Escherichia coli = assay: Antibacterial activity against Escherichia coli at 20 mg/mL by agar diffusion method; procedure, shortened: as §1

Row | Structure (SMILES) | diameter of the inhibition zone (DIZ) (Pseudomonas aeruginosa) [mm] | diameter of the inhibition zone (DIZ) (Enterococcus faecalis) [mm] | diameter of the inhibition zone (DIZ) (Staphylococcus aureus) [mm] | diameter of the inhibition zone (DIZ) (Escherichia coli) [mm]
1 | COc1ccc(-c2cc(Cc3ccccc3OC)/c(=N\N=C\C(OC(C)=O)C(OC(C)=O)C(OC(C)=O)C(COC(C)=O)OC(C)=O)[nH]n2)cc1 (configuration not stated) | 13 | 14 | 13 | 14
2 | COc1ccccc1Cc1cc(-c2ccccc2)n[nH]/c1=N/N=C/c1ccc(OCCOc2ccc(C=O)cc2)cc1 | 13 | 12 | 14 | 12
3 | COc1ccc(-c2cc(Cc3ccccc3OC)/c(=N/N=C(\c3ccccc3)c3ccccc3C(=O)O)[nH]n2)cc1 | 17 | 17 | 18 | 16
4 | COc1ccc(-c2cc(Cc3ccccc3OC)/c(=N/N=C/C(O)C(O)C(O)CO)[nH]n2)cc1 (configuration not stated) | 11 | 12 | 12 | 12
5 | COc1ccc(-c2cc(Cc3ccccc3OC)/c(=N/N=C/c3ccc(O)c(OC)c3)[nH]n2)cc1 | 13 | 12 | 12 | 12
6 | COc1ccccc1Cc1cc(-c2ccc(Cl)cc2)n[nH]/c1=N\N=C\C(O)C(O)C(O)CO (configuration not stated) | 15 | 17 | 16 | 16
7 | CN(C)[C@@H]1C(O)=C(C(N)=O)C(=O)[C@@]2(O)C(O)=C3C(=O)c4c(O)cccc4[C@@](C)(O)[C@H]3C[C@@H]12 [TETRACYCLINE] | 24 | 26 | 20 | 22
8 | COc1ccccc1Cc1cc(-c2ccccc2)n[nH]/c1=N\N=C(c1ccccc1)c1ccccc1 | 13 | 13 | 13 | 12
9 | COc1ccc(-c2cc(Cc3ccccc3OC)/c(=N/N=C(\C)C(C)=O)[nH]n2)cc1 | 13 | 13 | 13 | 13
10 | COc1ccccc1Cc1cc(-c2ccccc2)n[nH]/c1=N\N=C(/C)c1ccccc1 | 12 | 13 | 13 | 12
11 | COc1ccccc1Cc1cc(-c2ccccc2)n[nH]/c1=N/N=C/c1cc(OC)c(OCCOc2c(OC)cc(C=O)cc2OC)c(OC)c1 | 14 | 13 | 14 | 12
12 | COc1ccccc1Cc1cc(-c2ccccc2)n[nH]/c1=N\N=C(C)C | 15 | 16 | 16 | 15
13 | COc1ccccc1Cc1cc(-c2ccc(Cl)cc2)n[nH]/c1=N/N=C/c1ccc(OCCOc2ccc(C=O)cc2OC)c(OC)c1 | 13 | 12 | 12 | 13
14 | COc1ccccc1Cc1cc(-c2ccc(C)cc2)n[nH]/c1=N/N=C/C(OC(C)=O)C(OC(C)=O)C(COC(C)=O)OC(C)=O (configuration not stated) | 12 | 13 | 13 | 13
15 | COc1ccc(-c2cc(Cc3ccccc3OC)/c(=N/N=C/C(O)C(O)C(O)C(O)CO)[nH]n2)cc1 (configuration not stated) | 14 | 15 | 16 | 15
16 | COc1ccc(-c2cc(Cc3ccccc3OC)/c(=N/N=C/c3ccc(OC(C)=O)c(OC)c3)[nH]n2)cc1 | 12 | 13 | 14 | 15
17 | COc1ccccc1Cc1cc(-c2ccc(C)cc2)n[nH]\c1=N/N=C(C)/C(C)=N/N=c1/[nH]nc(-c2ccc(C)cc2)cc1Cc1ccccc1OC | 14 | 13 | 14 | 13
18 | COc1ccc(-c2cc(Cc3ccccc3OC)/c(=N\N=C\c3ccc(OCCOc4ccc(C=O)cc4OC)c(OC)c3)[nH]n2)cc1 | 10 | 10 | 10 | 11
